The test system of assay [1] is Actinomyces viscosus. Description: Chlorohexidine coefficient for Actinomyces viscosus M-100. The class given is functional. In short, it runs like this:
(§1)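 Hydroxylapatite-grown plaques were exposed once daily for 2 min to varying concentrations of agent until the organisms were killed. The highest level tested was 0.2% w/v for 5 days. Tests were run in duplicate. PBI is the concentration (mM) × duration (min) × frequency (days) needed for plaque kill. CC is the chlorhexidine PBI divided by the test-agent PBI.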

Assay [2] relates to Actinomyces viscosus. Description: Plaque bactericidal index against Actinomyces viscosus M-100 measured as chlorohexidine coefficient. The class given is functional. In short, it runs like this:
as §1

Assay [3] relates to Streptococcus sobrinus. Put plainly: Minimal bactericidal concentration against Streptococcus sobrinus 6715-13. The class given is functional. A digest of the protocol: (§2)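 Plaques were grown on standardized ceramic hydroxylapatite plates and immersed once in agent for 30 min. They were rinsed with sterile distilled water, moved to fresh broth and incubated anaerobically at 37 °C. Kill meant no further culture acid production, no turbidity change, and no growth when 48-h post-treatment plaque samples were subcultured. Tests were run in duplicate.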

For assay [4], the system named is Streptococcus sobrinus. Description: Plaque bactericidal index against Streptococcus sobrinus 6715-13 measured as chlorohexidine coefficient. The class given is functional. In short, it runs like this:
as §1

Assay [5] deals with Streptococcus sobrinus. Description: Chlorohexidine coefficient for Streptococcus sobrinus 6715-13. The class given is functional. A digest of the protocol: as §1
Assay [6] has as its system Actinomyces viscosus. Put plainly: Plaque bactericidal index against Actinomyces viscosus M-100 measured as chlorohexidine coefficient; d=Not bactericidal at highest concentration tested (0.2% w/v, 2min, 5 days). The class given is functional, organism-based. In short, it runs like this: as §1
Assay [7] concerns Streptococcus sobrinus. Put plainly: Plaque bactericidal index against Streptococcus sobrinus 6715-13 measured as chlorohexidine coefficient; d=Not bactericidal at highest concentration tested (0.2% w/v, 2min, 5 days). It counts as functional, organism-based. A digest of the protocol: as §1
For assay [8], the system named is Actinomyces viscosus. Description: Plaque bactericidal index against Actinomyces viscosus M-100 measured as chlorohexidine coefficient; not bactericidal at highest concentration tested (0.2% w/v, 2min, 5 days). It counts as functional, organism-based. A digest of the protocol:
as §1

The subject of assay [9] is Streptococcus sobrinus. Put plainly: Minimal bactericidal concentration against d Streptococcus sobrinus 6715-13; Not active at 20 mM. The class given is functional, organism-based. In short, it runs like this: as §2

The source of these data is ChEMBL document CHEMBL1123990, “The in vitro dental plaque inhibitory properties of a series of N-[1-alkyl-4(1H)-pyridinylidene]alkylamines” (1988).

The structures appear in SMILES notation. ≈ marks a conversion by molar mass, not a printed value. Calls of active or inactive are those of the source. No cut-off for these calls is given here.

Take `Br.CCCCCCCCN=c1ccn(CCCCCC)cc1`: the CC was determined as 1.4 with Actinomyces viscosus [1] and 2.4 in the assay on Streptococcus sobrinus [5]. Besides, the results for the PBI in the assay on Actinomyces viscosus [2] and in the assay with Streptococcus sobrinus [4] were 13.5 and 10.8, respectively. For the same compound, in the assay on Streptococcus sobrinus [3], the MBC (as a rule, the lowest tested concentration that kills the bacteria rather than only halting them) came to 1350 µM.
The like results for `CCCCCCCCCN=c1ccn(CCCCCCCCC)cc1.Cl` were, in that order, 4, 2.5, 5.2, 10.4 and 2610 µM.
The like results for `Br.CCCCCCCCN=c1ccn(CCCCCCC)cc1` were, in that order, 2.5, 3.3, 7.8, 7.8 and 1300 µM.
The like results for `CCCCCCCCCn1ccc(=NCCCCCCC)cc1.Cl` were, in that order, 1.7, 3, 11.3, 8.5 and 1410 µM.
Take `CCCCCCCCCCCCCCN=c1ccn(Cc2ccccc2)cc1`: the PBI result in the assay on Actinomyces viscosus [6] and in the assay with Streptococcus sobrinus [7] was “Not bactericidal” in each case. For the same compound, the MBC against Streptococcus sobrinus [3] is 240 µM (≈ 91.3 µg/mL).
`CCCCCCCCN=c1ccn(Cc2ccc(Cl)cc2)cc1.Cl`: the CC in the assay with Actinomyces viscosus [1] turned out to be 3.6; in the assay on Streptococcus sobrinus [5] it was 2.3. Also, the PBI is listed as 5.4 in the assay on Actinomyces viscosus [2] and 10.9 in the assay with Streptococcus sobrinus [4]. The compound further came in with an MBC with Streptococcus sobrinus [3] of 270 µM.
Turning to `CCCCCCCCCCCCN=c1ccn(C)cc1.I`, the CC with Actinomyces viscosus [1] turned out to be 1; in the assay on Streptococcus sobrinus [5], 2.1. Moreover, the PBI in the assay on Actinomyces viscosus [2] worked out at 19.2; in the assay on Streptococcus sobrinus [4], 12.4. In addition, the MBC with Streptococcus sobrinus [3] was 1240 µM.
The like results for `CCCCCCCCN=c1ccn(Cc2ccccc2)cc1.Cl` were, in that order, 1.6, 1.1, 12, 24 and 1500 µM.
With `Br.CCCCCCCN=c1ccn(CCCCCCC)cc1`, the CC was found to be 4 with Actinomyces viscosus [1] and 3.2 in the assay on Streptococcus sobrinus [5]. Moreover, the results for the PBI with Actinomyces viscosus [2] and in the assay on Streptococcus sobrinus [4] were 5.4 and 8, respectively. Also, in the assay with Streptococcus sobrinus [3], the MBC was 1350 µM.
On to `N=C(NCCCCCCNC(=N)NC(=N)Nc1ccc(Cl)cc1)NC(=N)Nc1ccc(Cl)cc1` [CHLORHEXIDINE], for which the PBI in the assay with Actinomyces viscosus [2] was determined as 19.2; in the assay with Streptococcus sobrinus [4] it was 25.6. Moreover, the MBC in the assay with Streptococcus sobrinus [3] came out at 3200 µM (≈ 1620 µg/mL).
As to `Br.CCCCC(CC)CN=c1ccn(CC(CC)CCCC)cc1` (centres undefined), the CC with Actinomyces viscosus [1] came to 1; with Streptococcus sobrinus [5], 1.3. The PBI in the assay on Actinomyces viscosus [2] and in the assay on Streptococcus sobrinus [4] was 20 in each case. Further, the MBC in the assay on Streptococcus sobrinus [3] came out at 1250 µM.
As to `Br.CCCCCCCCCN=c1ccn(CCCCCCCC)cc1`, the results for the CC with Actinomyces viscosus [1] and in the assay with Streptococcus sobrinus [5] were 1.9 and 2.6, respectively. The PBI in the assay with Actinomyces viscosus [2] and in the assay on Streptococcus sobrinus [4] was 9.7 throughout. For the same compound, the MBC against Streptococcus sobrinus [3] worked out at 1210 µM.
As to `CN=c1ccn(C)cc1`, the PBI result with Actinomyces viscosus [8] and in the assay with Streptococcus sobrinus [7] was “Not bactericidal” throughout. The MBC result in the assay on Streptococcus sobrinus [9] was “inactive”.
In the case of `CCCCCCCCCn1ccc(=NCCCCCC)cc1.Cl`, the CC with Actinomyces viscosus [1] came out at 2.2; with Streptococcus sobrinus [5], 8.8. Moreover, the PBI in the assay on Actinomyces viscosus [2] is on record as 8.8; in the assay with Streptococcus sobrinus [4], 2.9. Besides, the MBC against Streptococcus sobrinus [3] was 290 µM.
